Assay outcomes from PubChem BioAssay.
In the library only some 1.9% were active in any assay of this set; here they are far more common.
GAA850 FXN act – increases GAA850 frataxin promoter reporter activity; HEK293 lucGAA850 FXN promoter luciferase reporter, 24 h; percent of 10 µM SAHA response; activation, % at 6 µM; 360,000 tested, 0.56% active; AID 540364;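 active means activation above the average of all compounds screened plus 3 SD, cutoff fixed separately per campaign, cut at about 7.5% in these data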;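 further: 0% = DMSO wells and 100% = 10 µM SAHA wells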
ABHD5-PLIN5 inh – blocks binding of human ABHD5 to perilipin-5. Q00G26+Q8WTS1. Split G. princeps luciferase complementation, luminescence, 4 h. inhibition, % at 4 µM. 360,000 tested, 0.78% active;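 active means inhibition above the mean inhibition across every tested compound plus 3 SD, cut at about 22% in these data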;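 further: 0% = DMSO only wells and the 100% control is not disclosed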
Hsp70 act – transcriptional activators of Hsp70 | HeLa Hsp70 promoter luciferase reporter, luminescence; scaled: vehicle 0, proteasome-inhibitor control 100% | activation, % at 10 µM | 200,000 tested, 0.04% active | AID 1203;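 active means activation above the mean across all tested compounds plus 3 SD, cutoff set per campaign, cut at about 5.5% in these data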;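 further: 100% = MG132 at 30 µM as the positive control and 0% = DMSO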
Rad51 HR inh – blocks human Rad51 in homologous recombination. hRad51 DNA strand exchange, fluorescence dequenching. inhibition, % at 10 µM. 200,000 tested, 0.085% active;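 active means inhibition above 40% at the single screening dose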;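 further: 0% = DMSO control wells and 100% = blanks with heterologous ssDNA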
Target sequence (Q06609 whole entry, looked up): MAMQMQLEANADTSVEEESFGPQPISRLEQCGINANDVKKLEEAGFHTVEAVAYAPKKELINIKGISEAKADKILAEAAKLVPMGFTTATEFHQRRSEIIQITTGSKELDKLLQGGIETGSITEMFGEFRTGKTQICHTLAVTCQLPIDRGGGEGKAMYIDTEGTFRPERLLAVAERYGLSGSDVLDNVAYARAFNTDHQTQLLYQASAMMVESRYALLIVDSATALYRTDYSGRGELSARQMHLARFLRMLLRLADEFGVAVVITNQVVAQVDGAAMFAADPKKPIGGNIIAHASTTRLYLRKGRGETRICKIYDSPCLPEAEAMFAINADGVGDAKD
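Test system – preformed human Rad51 ssDNA filaments · Reagent – Donor/quencher-labelled 47-bp dsDNA substrate · Incubation – 37 °C 15-min filament assembly, 30-min compound preincubation, 15-min exchange · Signal – FRET fluorescence dequenching, excitation 485 nm, emission 520 nm · Read-out – percent inhibition from fluorescence, normalised to plate control and blank means · Benchmarks – plate control and blank wells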
TAG inh – inhibitors of triacylglycerol accumulation; H9c2 cells, Nile Red lipid (TAG) fluorescence; cells loaded with 200 µM oleic acid; inhibition, % at 12.5 µM; 230,000 tested, 0.66% active; AID 651582;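 active means pattern-corrected inhibition of lipid staining of at least 50% with the nuclear-stain viability signal not falling by more than 50%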;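 further: 0% = DMSO wells and 100% = triacsin C control wells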
HIF act – HIF pathway transcriptional activation; U2OS HRE-luciferase reporter, luminescence; normalized: DMSO 0%, desferrioxamine 100%; 300,000 tested, 0.32% active; activation, % at 7.5 µM (by protocol); AID 1910;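 active means mean activation of at least 10% of the iron chelator positive control signal, with at least half of replicates also reaching 10%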
Starred values were filed as active, the others as inactive; · = no result shown.

SMILES	GAA850 FXN act	ABHD5-PLIN5 inh	Hsp70 act	Rad51 HR inh	TAG inh	HIF act
c1ccc2sc(-c3ccncc3)nc2c1	4	-1	·	19	5	·
Cc1cc(N/N=C/c2ccc(O)cc2O)nc(-c2ccccc2O)n1	-2	6	0	2	·	21*
O=C(CCSc1nnc(-c2ccco2)o1)Nc1ccc(F)cc1	0	2	0	-2	-17	0
O=C(N/N=C/c1ccc(O)c(O)c1O)/C(=C/c1ccc([N+](=O)[O-])cc1)NC(=O)c1ccccc1	-2	-6	0	3	-14	10*
COc1ccc(OC)c2sc(NC(=O)C(C)C)nc12	0	5	0	4	7	0
N#Cc1ccccc1OCCCN1CCC(Cc2ccccc2)CC1	-1	1	·	·	·	45*
O=C(Nc1ccc2nc(-c3ccco3)c(-c3ccco3)nc2c1)NC1CC1	1	26*	0	·	9	1
O=C1/C(=N\S(=O)(=O)c2cccs2)C([n+]2ccccc2)=C([O-])c2ccccc21	-7	1	·	10	76*	0
Oc1cc(O)c(CN2CCOCC2)cc1CN1CCOCC1	0	22*	·	·	-19	·
CN(c1ccccc1)S(=O)(=O)c1ccc(NC(=O)c2ccccc2)cc1	4	-3	0	-6	·	0
Oc1ccccc1/C=N/Nc1nc2ccccc2o1	-8	-12	·	8	63*	26*
COc1ccc(C(=O)C2CCCN(C(=O)C3CCOCC3)C2)cc1OC (stereo unspecified)	-1	2	·	·	·	424*
COc1ccc(-c2ccc(SCc3ccccn3)nn2)cc1OC	5	-3	0	6	5	1
COc1ccc(CNC(=O)CN(CC2CCCO2)C(=O)CNS(=O)(=O)c2ccc(C)cc2)cc1 (stereo unspecified)	0	1	-1	6	-7	27*
CC(=O)OCCCNc1cc(Sc2nc3ccccc3s2)c2nonc2c1[N+](=O)[O-]	7	-13	0	-3	·	1
C/C(=N\NC(=O)CN1CCCCC1)c1ccccc1O	1	-4	·	·	·	13*
CC(=O)N(C)C(c1ccc(N(C)C)cc1)c1nnnn1-c1c(C)cccc1C (stereo unspecified)	1	3	0	1	·	0
CC(C)C[C@H]1CN([C@@H](Cc2ccc(O)cc2)CN2CCC[C@@H]2CN2C(=S)NC[C@@H]2Cc2ccccc2)C(=S)N1CCc1ccccc1	·	18	·	·	·	·
CSCCOC(=O)c1[nH]c2c(c1C)C(=O)CC(c1ccco1)C2 (stereo unspecified)	0	7	0	3	56*	1
CCOC(=O)C1CCN(C(=O)COC(=O)CNC(=O)c2ccc(C(C)(C)C)cc2)CC1	-1	3	·	·	19	·
S=c1[nH]nc(-c2ccco2)n1/N=C/c1cccs1	2	-4	0	2	3	58*
CC(C)(C)C1=CC(=O)C(=O)C(C(C)(C)C)=C1	11*	1	0	22	·	0
COc1ccc2nc(C)cc(SCC(=O)N/N=C/c3ccccc3)c2c1	2	1	0	1	·	0
CCN(CC)CCOC(=O)c1ccc(N/C=C(/C#N)c2nc(-c3cccc(OC)c3)cs2)cc1	2	6	·	·	24	0
O=C(c1ccco1)N(CCC(c1ccccc1)c1ccco1)Cc1ccco1 (stereo unspecified)	2	28*	0	-1	-10	0
O=C(C#Cc1cccc([N+](=O)[O-])c1)c1ccccc1	0	30*	0	-1	·	2
CCCCOc1ccc(C(=O)NCC(=O)OC2CCOC2=O)cc1 (stereo unspecified)	-2	1	0	·	-7	305*
CCC(=C(c1ccccc1)c1ccc(OCCN(C)C)cc1)c1ccccc1	1	-4	·	·	-6	·
CC(=O)Nc1ccc(C(=O)COC(=O)C2CC2)c(F)c1	3	14	·	·	-1	·
COc1cc(C)c2c(c1C=O)Oc1c(c(C)c(O)c3c1C(O)OC3=O)OC2=O (stereo unspecified)	0	18	0	47*	·	0
